For one series, the system named is Saccharomyces cerevisiae. The series can be described thus: Antifungal activity against Saccharomyces cerevisiae BY4741a after 24 hrs. It counts as functional. In short, it runs like this:
(§1)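 C. albicans SC5314 or S. cerevisiae BY4741a (S288C derivative) grown 12 h at 30 °C, 200 rpm in YPD. 3×10^4 cells seeded per well of a 96-well plate with 1:2 serial dilutions of compound (stocks in 20% v/v DMSO and medium). DMSO and medium served as controls. Growth was scored visually after 24 h at 30 °C. MIC was taken as the well before first growth. Run twice.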

The nature of series [1]: Lipophilicity, log P of the compound. In kind it is physicochemical. The note with it: octanol/water.
In another series the test system is Candida albicans. Briefly: Antifungal activity against Candida albicans SC5314 after 24 hrs. It counts as functional. The note with it: SC5314, 24 h. In short, it runs like this: as §1
The subject of series [2] is Schizosaccharomyces pombe. Briefly: Antifungal activity against Schizosaccharomyces pombe after 24 hrs. In kind it is functional. The essentials: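 S. pombe NJ2 h⁻ (ura4-D18 leu1-32 ade6-M210 his7-366) precultured 12 h at 30 °C, 200 rpm in yeast extract broth (YE). 3×10^4 cells were exposed in 96-well plates to 1:2 serial dilutions of compound (stocks in 20% v/v DMSO and medium), with DMSO and medium controls. Growth was read visually at 24 h, 30 °C. MIC was the well preceding first visible growth. Duplicate experiments.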

SMILES strings stand for the structures. ≈ marks a conversion by molar mass, not a printed value.

Consider `Cc1sc2ccccc2[n+]1CCCCS(=O)(=O)[O-]`, for which the MIC (against Saccharomyces cerevisiae; against Candida albicans; in series [2]) was 1000 µg/mL (≈ 3.5 mM) throughout. Also, the logP (commonly the decadic logarithm of the partition coefficient of the neutral form, usually between octanol and water) in series [1] is on record as -4.411.
On to `CCCCCC[N+]1=C(C)C(C)(C)c2ccccc21.[I-]`, for which the MIC (usually the lowest concentration that inhibits growth of the organism) against Saccharomyces cerevisiae was 125 µg/mL; against Candida albicans, 1000 µg/mL; in series [2], 125 µg/mL. The logP in series [1] (read-out: logP) came to 1.76.
Turning to `CC1=[N+](Cc2ccccc2)c2ccccc2C1(C)C.[Br-]`, the MIC (against Saccharomyces cerevisiae; with Candida albicans; in series [2]) was 1000 µg/mL in each case. In series [1] (read-out: logP), the logP was 0.904.
Take `Cc1nc2ccccc2s1`: the MIC in the series on Saccharomyces cerevisiae amounted to 1000 µg/mL (≈ 6.7 mM); with Candida albicans, 1000 µg/mL (≈ 6.7 mM); in series [2], 250 µg/mL (≈ 1.68 mM). The logP in series [1] (read-out: logP) is 2.08.
Take `CC1=[N+](CCCS(=O)(=O)[O-])c2ccccc2C1(C)C`: the MIC (with Saccharomyces cerevisiae; in the series with Candida albicans; in series [2]) was 1000 µg/mL (≈ 3.55 mM) throughout. Moreover, in series [1], the logP is listed as -4.33.
With `c1ccc2[nH]c(-c3cscn3)nc2c1` [THIABENDAZOLE], the values for the MIC (with Saccharomyces cerevisiae; against Candida albicans; in series [2]) were 1000 µg/mL (≈ 4.97 mM), 1000 µg/mL (≈ 4.97 mM) and 31.2 µg/mL (≈ 0.155 mM), respectively.
As to `CC[N+]1=C(C)C(C)(C)c2ccccc21.[I-]`, the values for the MIC (against Saccharomyces cerevisiae; in the series with Candida albicans; in series [2]) were 500 µg/mL, 1000 µg/mL and 500 µg/mL, respectively. For the same compound, the logP in series [1] (read-out: logP) is -0.315.
In the case of `CCCC[n+]1c(C)sc2ccccc21.[Br-]`, the MIC stood at 250 µg/mL against Saccharomyces cerevisiae, 1000 µg/mL in the series on Candida albicans and 250 µg/mL in series [2]. The logP in series [1] (read-out: logP) was determined as 0.36.
In the case of `CCCCCCCCC[n+]1c(C)sc2ccccc21.[Br-]`, the MIC amounted to 7.8 µg/mL in the series with Saccharomyces cerevisiae, 500 µg/mL in the series with Candida albicans and 31.3 µg/mL in series [2]. In addition, the logP in series [1] (read-out: logP) came out at 2.89.
The corresponding values for `CCCCCC[n+]1c(C)sc2ccccc21.[Br-]` are 62.5 µg/mL, 1000 µg/mL, 250 µg/mL and 1.37.
Take `CC1=[N+](CCCCS(=O)(=O)[O-])c2ccccc2C1(C)C`: the MIC (in the series with Saccharomyces cerevisiae; against Candida albicans; in series [2]) was 1000 µg/mL (≈ 3.39 mM) throughout. In series [1], the logP is recorded as -4.114.
`Cc1sc2ccccc2[n+]1C.[I-]`: the MIC was 500 µg/mL in the series on Saccharomyces cerevisiae, 1000 µg/mL in the series on Candida albicans and 500 µg/mL in series [2]. For the same compound, in series [1] (read-out: logP), the logP was -1.08.
With `CCCCC[n+]1c(C)sc2ccccc21.[Br-]`, the results for the MIC (in the series with Saccharomyces cerevisiae; against Candida albicans; in series [2]) were 62.5 µg/mL, 1000 µg/mL and 250 µg/mL, respectively. For the same compound, the logP in series [1] (read-out: logP) amounted to 1.25.
The matching figures for `CCCCC[N+]1=C(C)C(C)(C)c2ccccc21.[I-]`: 250 µg/mL, 1000 µg/mL, 125 µg/mL and 1.25.
Consider `CC1=[N+](C)c2ccccc2C1(C)C.[I-]`, for which the values for the MIC (with Saccharomyces cerevisiae; in the series on Candida albicans; in series [2]) were 500 µg/mL, 1000 µg/mL and 500 µg/mL, respectively. Besides, in series [1] (read-out: logP), the logP is -0.691.
`CCC[n+]1c(C)sc2ccccc21.[I-]`: the MIC against Saccharomyces cerevisiae worked out at 250 µg/mL; with Candida albicans, 1000 µg/mL; in series [2] it was 250 µg/mL. The lipophilicity (logP) in series [1] (read-out: logP) is -0.199.
Take `CCCCCCCCC[N+]1=C(C)C(C)(C)c2ccccc21.[I-]`: the MIC against Saccharomyces cerevisiae worked out at 31.3 µg/mL; against Candida albicans, 1000 µg/mL; in series [2], 31.3 µg/mL. Moreover, the logP in series [1] (read-out: logP) came out at 3.27.
On to `CCCCCCC[n+]1c(C)sc2ccccc21.[Br-]`, for which the MIC amounted to 31.3 µg/mL against Saccharomyces cerevisiae, 1000 µg/mL against Candida albicans and 125 µg/mL in series [2]. The lipophilicity (logP) in series [1] (read-out: logP) is 1.88.
The matching figures for `CCC[N+]1=C(C)C(C)(C)c2ccccc21.[I-]`: 250 µg/mL, 1000 µg/mL, 250 µg/mL and 0.188.
The corresponding values for `CCCCCCCCCC[n+]1c(C)sc2ccccc21.[Br-]` are 3.9 µg/mL, 250 µg/mL, 7.8 µg/mL and 3.39.
As to `Cc1sc2ccccc2[n+]1Cc1ccccc1.[Br-]`, the MIC (in the series with Saccharomyces cerevisiae; against Candida albicans; in series [2]) was 1000 µg/mL in each case. The logP in series [1] (read-out: logP) was found to be 0.517.
Take `CCCCCCCC[n+]1c(C)sc2ccccc21.[Br-]`: the results for the MIC (against Saccharomyces cerevisiae; against Candida albicans; in series [2]) were 15.6 µg/mL, 1000 µg/mL and 62.5 µg/mL, respectively. Moreover, the logP in series [1] (read-out: logP) was 2.38.
The corresponding values for `CC[n+]1c(C)sc2ccccc21.[I-]` are 500 µg/mL, 1000 µg/mL, 250 µg/mL and -0.701.
`Cc1sc2ccccc2[n+]1CCCS(=O)(=O)[O-]`: the MIC (against Saccharomyces cerevisiae; in the series on Candida albicans; in series [2]) was 1000 µg/mL (≈ 3.69 mM) each time. The logP in series [1] is -4.576.
Consider `CC1=Nc2ccccc2C1(C)C`, for which the MIC worked out at 1000 µg/mL (≈ 6.28 mM) in the series on Saccharomyces cerevisiae, 500 µg/mL (≈ 3.14 mM) against Candida albicans and 250 µg/mL (≈ 1.57 mM) in series [2]. For the same compound, the logP in series [1] (read-out: logP) was determined as 3.29.
The corresponding values for `CCCC[N+]1=C(C)C(C)(C)c2ccccc21.[I-]` are 250 µg/mL, 1000 µg/mL, 250 µg/mL and 0.747.
The matching figures for `CCCCCCC[N+]1=C(C)C(C)(C)c2ccccc21.[I-]`: 125 µg/mL, 1000 µg/mL, 62.5 µg/mL and 2.26.
For the compound `C[C@@H]1[C@H](O)[C@@H](C)/C=C/C=C/C=C/C=C/C=C/C=C/C=C/[C@H](O[C@@H]2O[C@H](C)[C@@H](O)[C@H](N)[C@@H]2O)C[C@@H]2O[C@](O)(C[C@@H](O)C[C@@H](O)[C@H](O)CC[C@@H](O)C[C@@H](O)CC(=O)O[C@H]1C)C[C@H](O)[C@H]2C(=O)O` [AMPHOTERICIN B], the MIC (in the series with Saccharomyces cerevisiae; with Candida albicans; in series [2]) was 0.49 µg/mL (≈ 0.00053 mM) each time.
For `CCCCCCCCCC[N+]1=C(C)C(C)(C)c2ccccc21.[I-]`, the MIC in the series on Saccharomyces cerevisiae amounted to 15.6 µg/mL; with Candida albicans it was 500 µg/mL; in series [2] it was 15.6 µg/mL. Moreover, the logP in series [1] (read-out: logP) amounted to 3.78.
`CCCCCCCC[N+]1=C(C)C(C)(C)c2ccccc21.[I-]`: the MIC was found to be 62.5 µg/mL in the series on Saccharomyces cerevisiae, 1000 µg/mL in the series with Candida albicans and 62.5 µg/mL in series [2]. The logP in series [1] (read-out: logP) amounted to 2.77.
